The source made the active and inactive calls. The calls are words filed in the database; no cut-off is given here.
Key:
[1] = Antioxidant activity assessed as superoxide radical anion scavenging activity; format: functional
Method in brief: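 In vitro superoxide scavenging: superoxide generated by phenazine methosulfate–NADH system, detected as reduced nitroblue tetrazolium absorbance at 560 nm; dose–response used to derive IC50.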

[2] = tested on: Hepatocyte; test: Antioxidant activity against tert-butyl hydroperoxide-induced oxidative stress in Sprague-Dawley rat hepatocytes at 100 uM after 24 hrs by lactate dehydrogenase assay; format: functional, cell-based
Method in brief: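 Primary rat hepatocyte cultures pretreated with compounds for 24 h, compounds removed, then exposed to tert-butyl hydroperoxide; cell damage read as lactate dehydrogenase leakage into culture medium; mean ± SEM, n = 4.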

[3] = tested on: Liver; test: Antioxidant activity in BALB/c mouse liver microsomes assessed as complete inhibition of free radical-induced lipid peroxidation at 40 uM after 60 mins; format: functional; conditions: Microsome
Method in brief: (§1)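 Mouse liver microsomes subjected to free radical-induced lipid peroxidation; formation of lipid peroxides measured with compounds over a concentration range, IC50 derived; mean ± SEM, n = 4.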

[4] = tested on: Liver; test: Antioxidant activity in BALB/c mouse liver microsomes assessed as inhibition of free radical-induced lipid peroxidation after 60 mins; format: functional, Microsome; conditions: 1 h; method in brief: as §1
[5] = tested on: Hepatocyte; test: Cytotoxicity against rat hepatocytes upto 100 uM after 48 hrs; format: cell-based
Method in brief: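 Primary cultured rat hepatocytes incubated with compounds up to 100 µM for 48 h to check cytotoxicity.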

[6] = tested on: KB; test: Cytotoxicity against human KB cells after 3 to 5 days by MTT assay; format: functional, cell-based
[7] = tested on: Liver; test: Antioxidant activity in BALB/c mouse liver microsomes assessed as complete inhibition of free radical-induced lipid peroxidation at 20 uM after 60 mins; format: functional; conditions: Microsome; method in brief: as §1

Row | IC50 [1] | IC50 [4] | Structure (SMILES) | Activity [2] | Activity [3] | Activity [5] | Activity [6] | Activity [7]
1 | 48.1 µM | 27.9 µM | COc1cc([C@@H]2C[C@H](O)C[C@H](CCc3ccc(O)cc3)O2)cc(O)c1O | Active | Active |  |  | 
2 | 36.4 µM | 17.1 µM | COc1cc(CCC(=O)CC(O)CCc2ccc(O)c(O)c2)ccc1O (stereo not given) | Active |  | Non-toxic | Not toxic | Active
3 |  |  | COc1cc(CCC(=O)CC(O)CCc2cc(O)c(O)c(OC)c2)ccc1O (stereo not given) |  |  | Non-toxic | Not toxic | 
4 | 39.9 µM | 21.9 µM | COc1cc([C@@H]2C[C@@H](O)C[C@H](CCc3ccc(O)c(O)c3)O2)cc(O)c1O | Active | Active | Non-toxic | Not toxic | 
5 |  |  | COc1cc(CCC(O)CC(=O)CCc2cc(O)c(O)c(OC)c2)ccc1O (stereo not given) |  |  | Non-toxic | Not toxic | 
